In article PMC4924508 (Theranostics, 2016):
Square brackets hold non-standard residues; d marks the D form. Peptide text beside a SMILES is read from it. * marks the point of attachment. Biotin = O=C1N[C@H]2[C@H](CS[C@H]2CCCCC(=O)*)N1

Legend:
[1] = tested on: CT-26 colon carcinoma tumors / M2-like TAMs; assay: In vivo biodistribution study in CT-26 tumor model; set-up: species or system mouse; conditions: 20 min after injection, n = 5, result in words
How it was run: (§1)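 Female BALB/c mice (6 week-old) received CT-26 cells in the right flank or 4T1 cells in the mammary fat pad, and were used 2 weeks later (tumor diameter ≤1.5 cm). Sulfo-Cy5-labeled test compound (2.24 nmol, PBS/10% DMSO) or PBS was injected retro-orbitally. After 20 min, mice were PBS-perfused. Tumors were enzymatically dissociated, Fc-blocked, stained for CD11b/Ly-6G/F4/80, PFA-fixed and run on flow cytometry. Subsets were compared by one-way ANOVA/Tukey.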

[2] = tested on: 4T1 breast carcinoma tumors / M2-like TAMs; assay: In vivo biodistribution study in 4T1 tumor model; set-up: species or system mouse; conditions: 20 min after injection, n = 3, result in words
How it was run: as §1

[3] = Serum stability study in normal mouse serum, MALDI-TOF MS; format: in vitro ADME; conditions: 37 °C, result in words

CGYEQDPWGVRYWYGCkkk(k(N3)-sulfoCy5) (disulfide) [Cyclic M2pep(RY)-sulfoCy5]
intratumoral selectivity to M2-like TAMs over M1-like TAMs and CD11b- cells [1]: selectivity to M2-like TAMs over M1-like TAMs and non-TAM CD11b^- cells was observed | intratumoral uptake in M2-like TAMs (flow cytometry) [1]: significantly higher uptake in M2-like TAMs compared to M2pep-sulfoCy5 | intratumoral accumulation in M2-like TAMs (flow cytometry) [2]: accumulated preferentially in M2-like TAMs

CC(=O)N[C@@H](Cc1ccc(O)cc1)C(=O)N[C@@H](CCC(=O)O)C(=O)N[C@@H](CCC(N)=O)C(=O)N[C@@H](CC(=O)O)C(=O)N1CCC[C@H]1C(=O)N[C@@H](Cc1c[nH]c2ccccc12)C(=O)NCC(=O)N[C@H](C(=O)N[C@@H](CCCNC(=N)N)C(=O)N[C@@H](Cc1c[nH]c2ccccc12)C(=O)N[C@@H](Cc1c[nH]c2ccccc12)C(=O)N[C@@H](Cc1ccc(O)cc1)C(=O)NCC(=O)NCC(=O)NCC(=O)N[C@@H](CO)C(=O)N[C@@H](CCCCN)C(=O)N[C@@H](CCCCN)C(=O)N[C@@H](CCCCN)C(=O)N[C@@H](CCCCNC(=O)CCCC[C@@H]1SC[C@@H]2NC(=O)N[C@@H]21)C(N)=O)C(C)C [K9R] (Ac-YEQDPWGVRWWYGGGSKKKK(Biotin)-NH2)
protection against endolytic cleavage at the W10/W11 site in serum [3]: did not confer protection at the W10/W11 site

CC(=O)N[C@@H](Cc1ccc(O)cc1)C(=O)N[C@@H](CCC(=O)O)C(=O)N[C@@H](CCC(N)=O)C(=O)N[C@@H](CC(=O)O)C(=O)N1CCC[C@H]1C(=O)N[C@@H](Cc1c[nH]c2ccccc12)C(=O)NCC(=O)N[C@H](C(=O)N[C@@H](CCCCN)C(=O)N[C@H](Cc1c[nH]c2ccccc12)C(=O)N[C@@H](Cc1c[nH]c2ccccc12)C(=O)N[C@@H](Cc1ccc(O)cc1)C(=O)NCC(=O)NCC(=O)NCC(=O)N[C@@H](CO)C(=O)N[C@@H](CCCCN)C(=O)N[C@@H](CCCCN)C(=O)N[C@@H](CCCCN)C(=O)N[C@@H](CCCCNC(=O)CCCC[C@@H]1SC[C@@H]2NC(=O)N[C@@H]21)C(N)=O)C(C)C [W10w] (Ac-YEQDPWGVK[dW]WYGGGSKKKK(Biotin)-NH2)
protection against endolytic cleavage at the W10/W11 site in serum [3]: effective protection against endolytic cleavage at the W10/W11 site

YEQDPWGVKWWYGGGSKKK(k(N3)-sulfoCy5) [M2pep-sulfoCy5]
intratumoral selectivity to M2-like TAMs over M1-like TAMs and CD11b- cells [1]: selectivity to M2-like TAMs over M1-like TAMs and non-TAM CD11b^- cells was observed

CC(=O)N[C@@H](Cc1ccc(O)cc1)C(=O)N[C@@H](CCC(=O)O)C(=O)N[C@@H](CCC(N)=O)C(=O)N[C@@H](CC(=O)O)C(=O)N1CCC[C@H]1C(=O)N[C@@H](Cc1c[nH]c2ccccc12)C(=O)NCC(=O)N[C@H](C(=O)N[C@@H](CCCCN)C(=O)N[C@@H](Cc1c[nH]c2ccccc12)C(=O)N[C@@H](Cc1c[nH]c2ccccc12)C(=O)N[C@@H](Cc1ccc(O)cc1)C(=O)NCC(=O)NCC(=O)NCC(=O)N[C@@H](CO)C(=O)N[C@@H](CCCCN)C(=O)N[C@@H](CCCCN)C(=O)N[C@@H](CCCCN)C(=O)N[C@@H](CCCCNC(=O)CCCC[C@@H]1SC[C@@H]2NC(=O)N[C@@H]21)C(N)=O)C(C)C [AcM2pepBiotin] (Ac-YEQDPWGVKWWYGGGSKKKK(Biotin)-NH2)
overall serum stability [3]: did not improve the overall serum stability | resistance to N-terminal (exolytic) degradation in serum [3]: resistant to N-terminal degradation

CC(=O)N[C@@H](Cc1ccc(O)cc1)C(=O)N[C@@H](CCC(=O)O)C(=O)N[C@@H](CCC(N)=O)C(=O)N[C@@H](CC(=O)O)C(=O)N1CCC[C@H]1C(=O)N[C@@H](Cc1c[nH]c2ccccc12)C(=O)NCC(=O)N[C@H](C(=O)N[C@@H](CCCNC(=N)N)C(=O)N[C@@H](Cc1ccc(O)cc1)C(=O)N[C@@H](Cc1c[nH]c2ccccc12)C(=O)N[C@@H](Cc1ccc(O)cc1)C(=O)NCC(=O)NCC(=O)NCC(=O)N[C@@H](CO)C(=O)N[C@H](CCCCN)C(=O)N[C@H](CCCCN)C(=O)N[C@H](CCCCN)C(=O)N[C@@H](CCCCNC(=O)CCCC[C@@H]1SC[C@@H]2NC(=O)N[C@@H]21)C(N)=O)C(C)C [AcM2pep(RY)Biotin] (Ac-YEQDPWGVRYWYGGGS[dK][dK][dK]K(Biotin)-NH2)
protection against endolytic cleavage at the W10/W11 site in serum [3]: did not improve serum stability at the W10/W11 site

CC(=O)N[C@@H](Cc1ccc(O)cc1)C(=O)N[C@@H](CCC(=O)O)C(=O)N[C@@H](CCC(N)=O)C(=O)N[C@@H](CC(=O)O)C(=O)N1CCC[C@H]1C(=O)N[C@@H](Cc1c[nH]c2ccccc12)C(=O)NCC(=O)N[C@H](C(=O)N[C@@H](CCCNC(=N)N)C(=O)N[C@@H](Cc1ccc(O)cc1)C(=O)N[C@@H](Cc1c[nH]c2ccccc12)C(=O)N[C@H](Cc1ccc(O)cc1)C(=O)NCC(=O)NCC(=O)NCC(=O)N[C@@H](CO)C(=O)N[C@H](CCCCN)C(=O)N[C@H](CCCCN)C(=O)N[C@H](CCCCN)C(=O)N[C@@H](CCCCNC(=O)CCCC[C@@H]1SC[C@@H]2NC(=O)N[C@@H]21)C(N)=O)C(C)C [Y12y] (Ac-YEQDPWGVRYW[dY]GGGS[dK][dK][dK]K(Biotin)-NH2)
protection against endolytic cleavage at the W10/W11 site in serum [3]: did not improve serum stability at the W10/W11 site

CC(=O)N[C@@H](Cc1ccc(O)cc1)C(=O)N[C@@H](CCC(=O)O)C(=O)N[C@@H](CCC(N)=O)C(=O)N[C@@H](CC(=O)O)C(=O)N1CCC[C@H]1C(=O)N[C@@H](Cc1c[nH]c2ccccc12)C(=O)NCC(=O)N[C@H](C(=O)N[C@@H](CCCCN)C(=O)N[C@@H](Cc1ccc(O)cc1)C(=O)N[C@@H](Cc1c[nH]c2ccccc12)C(=O)N[C@@H](Cc1ccc(O)cc1)C(=O)NCC(=O)NCC(=O)NCC(=O)N[C@@H](CO)C(=O)N[C@H](CCCCN)C(=O)N[C@H](CCCCN)C(=O)N[C@H](CCCCN)C(=O)N[C@@H](CCCCNC(=O)CCCC[C@@H]1SC[C@@H]2NC(=O)N[C@@H]21)C(N)=O)C(C)C [W10Y] (Ac-YEQDPWGVKYWYGGGS[dK][dK][dK]K(Biotin)-NH2)
protection against endolytic cleavage at the W10/W11 site in serum [3]: did not confer protection at the W10/W11 site

CC(=O)N[C@@H](Cc1ccc(O)cc1)C(=O)N[C@@H](CCC(=O)O)C(=O)N[C@@H](CCC(N)=O)C(=O)N[C@@H](CC(=O)O)C(=O)N1CCC[C@H]1C(=O)N[C@@H](Cc1c[nH]c2ccccc12)C(=O)NCC(=O)N[C@H](C(=O)N[C@@H](CCCCN)C(=O)N1CCC[C@H]1C(=O)N[C@@H](Cc1c[nH]c2ccccc12)C(=O)N[C@@H](Cc1ccc(O)cc1)C(=O)NCC(=O)NCC(=O)NCC(=O)N[C@@H](CO)C(=O)N[C@H](CCCCN)C(=O)N[C@H](CCCCN)C(=O)N[C@H](CCCCN)C(=O)N[C@@H](CCCCNC(=O)CCCC[C@@H]1SC[C@@H]2NC(=O)N[C@@H]21)C(N)=O)C(C)C [W10P] (Ac-YEQDPWGVKPWYGGGS[dK][dK][dK]K(Biotin)-NH2)
protection against endolytic cleavage at the W10/W11 site in serum [3]: did not confer protection at the W10/W11 site
